# *1 amine or outer side, *2 acyl side, *3 side chain or, on linkers, in order; H or OH if unused. Where a SMILES comes first, the peptide text is derived from it. Bridges are numbered along the chain shown (N, C = ends). [ ]: non-standard residue; d: D form. X1 = O=C(CC1(S[*:2])CCCCC1)[*:1]; Orn = NCCC[C@H](N)C(=O)O
# Legend:
# Rattus norvegicus [1] = species on record: Rattus norvegicus; test: Anti-oxytocic activity on isolated rat uterus in absence of Mg2+. pA2 value is negative logarithm of effective dose (ED); type: functional; details: read-out: pA2 (converted)
# Procedure, shortened: (§1)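 Isolated rat uterus, with USP posterior pituitary reference standard as agonist. Antagonism expressed as pA2.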
# Rattus norvegicus [2] = test: Evaluated in vivo for logarithm effective dose (ED); type: functional, organism-based
# Rattus norvegicus [3] = species on record: Rattus norvegicus; test: Antidiuretic activity in rats and pA2 value is negative logarithm of effective dose (ED); type: functional, organism-based; details: Urine, read-out: pA2 (converted)
# Procedure, shortened: (§2)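 Antidiuretic assay in rats under ethanol anaesthesia against the USP posterior pituitary reference standard. Standard given 20 min after antagonist, or 10 min for analogues lacking agonism. Each peptide given at a high and a low dose. ED is the dose (nmol/kg) that cuts the response to 2x units of agonist to the response to 1x unit given before antagonist. […] Means ± SE, n assays.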
# Rattus norvegicus [4] = species on record: Rattus norvegicus; test: Anti-oxytocic activity on isolated rat uterus in presence of 0.5 mM of Mg2+. pA2 value is negative logarithm of effective dose (ED); type: functional; details: read-out: pA2 (converted); procedure, shortened: as §1
# Rattus norvegicus [5] = species on record: Rattus norvegicus; test: Anti-oxytocic activity in rat uterus pA2 value is negative logarithm of effective dose (ED); type: functional, organism-based; details: read-out: pA2 (converted)
# [6] = Ratio of anti-vasopressor ED50 to antiantidiuretic ED50; type: functional, Urine
# Procedure, shortened: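 Ratio of antivasopressor ED to antiantidiuretic ED. Each ED is the dose (nmol/kg) that lowers the response to 2x units of agonist to that of 1x unit before antagonist. Measured in rats: vasopressor assay in phenoxybenzamine-treated, urethane-anaesthetised animals; antidiuretic assay under ethanol anaesthesia.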
# Rattus norvegicus [7] = test: In vivo antidiuretic activity in rat measured as dose that reduced the response seen with 2x units of agonist to equal the response seen with 1x unit of agonist administered before antagonist; type: functional, Urine; procedure, shortened: as §2
# Rattus norvegicus [8] = species on record: Rattus norvegicus; test: Anti-oxytocic activity in rat uterus and effective dose (ED) was reported.; type: functional
# Procedure, shortened: (§3)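 Rat uterus in situ, with synthetic oxytocin as agonist. ED is the dose (nmol/kg) that lowers the response to 2x units of agonist to that of 1x unit given before antagonist.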
# Rattus norvegicus [9] = test: In vivo anti-vasopressor activity in phenoxybenzamine-treated rats under urethane anesthesia is measured as effective dose; type: functional
# Procedure, shortened: (§4)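 Intravenous vasopressor assay in phenoxybenzamine-treated rats under urethane anaesthesia, agonist USP posterior pituitary reference standard. ED is the dose (nmol/kg) that reduces the response to 2x units of agonist to that of 1x unit given before antagonist. […] Means ± SE, number of assays given.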
# Rattus norvegicus [10] = test: Compound was evaluated in vivo for anti-vasopressor activity in rats and pA2 value is negative logarithm of effective dose (ED); type: functional, organism-based; details: read-out: pA2 (converted); procedure, shortened: as §4
# Rattus norvegicus [11] = species on record: Rattus norvegicus; test: In vitro anti-oxytocic activity on isolated rat uteri in absence of Mg2+. pA2 value is negative logarithm of effective dose (ED); type: functional; details: read-out: pA2 (converted); procedure, shortened: as §1
# Rattus norvegicus [12] = test: Compound was evaluated in vivo for anti-oxytocic activity in rat uterus. pA2 value is negative logarithm of effective dose (ED); type: functional, organism-based; details: read-out: pA2 (converted); procedure, shortened: as §3
# Rattus norvegicus [13] = test: Compound was evaluated in vivo for anti-oxytocic activity in rat uteri. pA2 value is negative logarithm of effective dose (ED); type: functional, organism-based; details: read-out: pA2 (converted); procedure, shortened: as §3
SMILES,Kb (Rattus norvegicus [1]),in vivo pA2 effective dose (as concentration) (Rattus norvegicus [2]),Kb (Rattus norvegicus [3]),Kb (Rattus norvegicus [4]),Ratio [6],ED (Rattus norvegicus [7]),ED (Rattus norvegicus [8]),ED (Rattus norvegicus [9]),also measured
CC[C@@H](C)[C@H]1NC(=O)CC2(CCCCC2)SSC[C@@H](C(=O)N2CCC[C@H]2C(=O)N[C@@H](CCCN=C(N)N)C(=O)NCC(N)=O)NC(=O)[C@H](CC(N)=O)NC(=O)[C@H](CCCN)NC(=O)[C@H](Cc2ccccc2)NC1=O,26.9 nM,174 nM,347 nM,195 nM,,,,,
NC(=O)CNC(=O)[C@H](CCCN=C(N)N)NC(=O)[C@@H]1CCCN1C(=O)[C@@H]1CSSC2(CCCCC2)CC(=O)N[C@H](Cc2ccccc2)C(=O)N[C@@H](Cc2ccccc2)C(=O)N[C@@H](CO)C(=O)N[C@@H](CC(N)=O)C(=O)N1 [listing 1 of 2 here],22.9 nM,23.4 nM,46.8 nM,14.8 nM,,,,,Kb (Rattus norvegicus [5]): 200 nM
NC(=O)CNC(=O)[C@H](CCCN=C(N)N)NC(=O)[C@@H]1CCCN1C(=O)[C@@H]1CSSC2(CCCCC2)CC(=O)N[C@H](Cc2ccccc2)C(=O)N[C@@H](Cc2ccccc2)C(=O)N[C@@H](CO)C(=O)N[C@@H](CC(N)=O)C(=O)N1 [listing 2 of 2 here],,,,,0.41,3.9 nmol/kg,13 nmol/kg,1.6 nmol/kg,
CC[C@@H](C)[C@H]1NC(=O)CC2(CCCCC2)SSC[C@@H](C(=O)N2CCC[C@H]2C(=O)N[C@@H](CCCN=C(N)N)C(=O)NCC(N)=O)NC(=O)[C@H](CC(N)=O)NC(=O)[C@H](C)NC(=O)[C@H](Cc2ccccc2)NC1=O [listing 1 of 2 here],31.6 nM,,17.4 nM,33.9 nM,,,,,Kb (Rattus norvegicus [5]): 724 nM; Kb (Rattus norvegicus [10]): 933 nM
CC[C@@H](C)[C@H]1NC(=O)CC2(CCCCC2)SSC[C@@H](C(=O)N2CCC[C@H]2C(=O)N[C@@H](CCCN=C(N)N)C(=O)NCC(N)=O)NC(=O)[C@H](CC(N)=O)NC(=O)[C@H](C)NC(=O)[C@H](Cc2ccccc2)NC1=O [listing 2 of 2 here],,,,,39,1.7 nmol/kg,57 nmol/kg,66 nmol/kg,
CCC[C@@H]1NC(=O)[C@H](Cc2ccccc2)NC(=O)[C@@H]([C@H](C)CC)NC(=O)CC2(CCCCC2)SSC[C@@H](C(=O)N2CCC[C@H]2C(=O)N[C@@H](CCCN=C(N)N)C(=O)NCC(N)=O)NC(=O)[C@H](CC(N)=O)NC1=O [listing 1 of 2 here],14.8 nM,110 nM,97.7 nM,15.8 nM,,,,,Kb (Rattus norvegicus [5]): 295 nM
CCC[C@@H]1NC(=O)[C@H](Cc2ccccc2)NC(=O)[C@@H]([C@H](C)CC)NC(=O)CC2(CCCCC2)SSC[C@@H](C(=O)N2CCC[C@H]2C(=O)N[C@@H](CCCN=C(N)N)C(=O)NCC(N)=O)NC(=O)[C@H](CC(N)=O)NC1=O [listing 2 of 2 here],,,,,1.2,7 nmol/kg,22 nmol/kg,8.2 nmol/kg,
CC[C@@H]1NC(=O)[C@H](Cc2ccccc2)NC(=O)[C@@H]([C@H](C)CC)NC(=O)CC2(CCCCC2)SSC[C@@H](C(=O)N2CCC[C@H]2C(=O)N[C@@H](CCCN=C(N)N)C(=O)NCC(N)=O)NC(=O)[C@H](CC(N)=O)NC1=O [listing 1 of 2 here],,,6.03 nM,93.3 nM,,,,,Kb (Rattus norvegicus [5]): 224 nM; Kb (Rattus norvegicus [10]): 186 nM; Kb (Rattus norvegicus [11]): 32.4 nM
CC[C@@H]1NC(=O)[C@H](Cc2ccccc2)NC(=O)[C@@H]([C@H](C)CC)NC(=O)CC2(CCCCC2)SSC[C@@H](C(=O)N2CCC[C@H]2C(=O)N[C@@H](CCCN=C(N)N)C(=O)NCC(N)=O)NC(=O)[C@H](CC(N)=O)NC1=O [listing 2 of 2 here],,,,,29,0.41 nmol/kg,19 nmol/kg,12 nmol/kg,
CC[C@@H](C)[C@H]1NC(=O)CC2(CCCCC2)SSC[C@@H](C(=O)N2CCC[C@H]2C(=O)N[C@@H](CCCN=C(N)N)C(=O)NCC(N)=O)NC(=O)[C@H](CC(N)=O)NC(=O)[C@H](CC(N)=O)NC(=O)[C@H](Cc2ccccc2)NC1=O,11.7 nM,55 nM,309 nM,39.8 nM,,,,,
CC[C@@H](C)[C@H]1NC(=O)CC2(CCCCC2)SSC[C@@H](C(=O)N2CCC[C@H]2C(=O)N[C@@H](CCCN=C(N)N)C(=O)NCC(N)=O)NC(=O)[C@H](CC(N)=O)NC(=O)[C@H]([C@@H](C)O)NC(=O)[C@H](Cc2ccccc2)NC1=O [listing 1 of 2 here],7.94 nM,148 nM,12.3 nM,20.4 nM,,,,,Kb (Rattus norvegicus [12]): 135 nM
CC[C@@H](C)[C@H]1NC(=O)CC2(CCCCC2)SSC[C@@H](C(=O)N2CCC[C@H]2C(=O)N[C@@H](CCCN=C(N)N)C(=O)NCC(N)=O)NC(=O)[C@H](CC(N)=O)NC(=O)[C@H]([C@@H](C)O)NC(=O)[C@H](Cc2ccccc2)NC1=O [listing 2 of 2 here],,,,,12,0.88 nmol/kg,9.5 nmol/kg,10.5 nmol/kg,
CC[C@@H](C)[C@H]1NC(=O)CC2(CCCCC2)SSC[C@@H](C(=O)N2CCC[C@H]2C(=O)N[C@@H](CCCN=C(N)N)C(=O)NCC(N)=O)NC(=O)[C@H](CC(N)=O)NC(=O)[C@H](CO)NC(=O)[C@H](Cc2ccccc2)NC1=O,52.5 nM,617 nM,55 nM,151 nM,,,,,
CC[C@@H](C)[C@H]1NC(=O)CC2(CCCCC2)SSC[C@@H](C(=O)N2CCC[C@H]2C(=O)N[C@@H](CCCN=C(N)N)C(=O)NCC(N)=O)NC(=O)[C@H](CC(N)=O)NC(=O)[C@H]([C@@H](C)CC)NC(=O)[C@H](Cc2ccccc2)NC1=O [listing 1 of 2 here],33.9 nM,,9.12 nM,15.1 nM,,,,,Kb (Rattus norvegicus [13]): 126 nM; Kb (Rattus norvegicus [10]): 380 nM
CC[C@@H](C)[C@H]1NC(=O)CC2(CCCCC2)SSC[C@@H](C(=O)N2CCC[C@H]2C(=O)N[C@@H](CCCN=C(N)N)C(=O)NCC(N)=O)NC(=O)[C@H](CC(N)=O)NC(=O)[C@H]([C@@H](C)CC)NC(=O)[C@H](Cc2ccccc2)NC1=O [listing 2 of 2 here],,,,,39,0.67 nmol/kg,9.4 nmol/kg,26 nmol/kg,
CC[C@@H](C)[C@H]1NC(=O)CC2(CCCCC2)SSC[C@@H](C(=O)N2CCC[C@H]2C(=O)N[C@@H](CCCN=C(N)N)C(=O)NCC(N)=O)NC(=O)[C@H](CC(N)=O)NC(=O)[C@H](CC(C)C)NC(=O)[C@H](Cc2ccccc2)NC1=O,14.5 nM,178 nM,158 nM,26.9 nM,,,,,
NCCC[C@@H]1NC(=O)[C@H](Cc2ccccc2)NC(=O)[C@@H](Cc2ccccc2)NC(=O)CC2(CCCCC2)SSC[C@@H](C(=O)N2CCC[C@H]2C(=O)N[C@@H](CCCN=C(N)N)C(=O)NCC(N)=O)NC(=O)[C@H](CC(N)=O)NC1=O ([dF]F[Orn]NCPRG-NH2; linker N-5 via X1),18.6 nM,26.9 nM,316 nM,20 nM,,,,,

# Reference: ChEMBL document CHEMBL1122629, “Potent and selective antagonists of the antidiuretic responses to arginine-vasopressin based on modifications of [1-(beta-mercapto-beta,beta-pentamethylenepropionic acid),2-D-isoleucine,4- valine]arginine-vasopressin at position 4” (J Med Chem, 1984)
